# How the values were obtained:
# 3T3-L1 cells [1] = assay: Cell cytotoxicity; assay type: cell-based; details: MTT, 24 h
# In short: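 3T3-L1 cells were differentiated under hypoxia (100 μM CoCl2 in differentiation medium, refreshed every 2 days) and treated for 24 h at 37 °C with the test compound, at 1.5 μg/μl ASO equivalent. MTT (5 mg/ml in complete DMEM) was then added for 5 h. Formazan was dissolved in DMSO and absorbance read. Viability (%) = OD(sample)/OD(control) × 100.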
# 3T3-L1 cells [2] = assay: Cellular uptake and intracellular localization by confocal microscopy; assay type: cell-based; details: 6-FAM-tagged ASO, 24 h; for cellular uptake, control group: non-differentiated control (Con) cells
# In short: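 Control or normoxic-differentiated 3T3-L1 cells were detached at day 4 after induction and re-seeded on chambered coverglass at 70% confluency. After about 20 h, cells were given 6-FAM (3′)-labelled ASO conjugate, or equivalent ASO or ionic complex, for 24 h without serum deprivation. After a PBS wash, live cells were imaged by laser-scanning confocal microscopy (water immersion ×60, 37 °C, 5% CO2).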
Substance,"cell viability under hypoxia compared to that of control (3T3-L1 cells [1]; differentiation under hypoxia, 1.5 μg/μl ASO)","concentration showing significant cell toxicity (3T3-L1 cells [1]; non-differentiated control 3T3-L1 cells, AS-L containing 0-10 μg/μl of ASO)","cellular uptake, differentiation group under normoxia (3T3-L1 cells [2]; differentiation under normoxia (D))","cellular uptake, control group (3T3-L1 cells [2])"
"ASO: PS modified antisense-HIF1α-oligonucleotide, 5’-ACAACGCGGGCACCGATTCGCCATG-3’ (antisense ACAACGCGGGCACCGATTCGCCATG; all phosphorothioate, sugars by position and methylation of C not given here)",statistically indistinguishable,≥ 2 µg/µL,unable to internalize into cells,unable to internalize into cells
"MMO: PS modified mismatch-HIF1α-oligonucleotide, 5’-GTGATCCCCTGCTCTTGCCGT-3’ (GTGATCCCCTGCTCTTGCCGT; all phosphorothioate, sugars by position and methylation of C not given here) [reference compound]",–,–,–,unable to internalize into cells

# — article PMC2862791 (Journal of controlled release : official journal of the …, 2010)
